This is a sample that favours compounds with a hit; in the whole collection about 2.9% have one here.
Rev-erbA mod: modulates human Rev-erb alpha binding to DNA | P20393 | Rev-erbα–FITC-DNA binding, fluorescence polarization, 90 min | activity, % at 10 µM | actives 0.79% (n = 370,000);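 active = activity above about 14%, limit read from the data; passing the limit was not always enough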;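 note: 0% = DMSO wells with 35 nM protein and 100% = DMSO wells with 750 nM protein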
Target sequence (P20393 whole entry, looked up): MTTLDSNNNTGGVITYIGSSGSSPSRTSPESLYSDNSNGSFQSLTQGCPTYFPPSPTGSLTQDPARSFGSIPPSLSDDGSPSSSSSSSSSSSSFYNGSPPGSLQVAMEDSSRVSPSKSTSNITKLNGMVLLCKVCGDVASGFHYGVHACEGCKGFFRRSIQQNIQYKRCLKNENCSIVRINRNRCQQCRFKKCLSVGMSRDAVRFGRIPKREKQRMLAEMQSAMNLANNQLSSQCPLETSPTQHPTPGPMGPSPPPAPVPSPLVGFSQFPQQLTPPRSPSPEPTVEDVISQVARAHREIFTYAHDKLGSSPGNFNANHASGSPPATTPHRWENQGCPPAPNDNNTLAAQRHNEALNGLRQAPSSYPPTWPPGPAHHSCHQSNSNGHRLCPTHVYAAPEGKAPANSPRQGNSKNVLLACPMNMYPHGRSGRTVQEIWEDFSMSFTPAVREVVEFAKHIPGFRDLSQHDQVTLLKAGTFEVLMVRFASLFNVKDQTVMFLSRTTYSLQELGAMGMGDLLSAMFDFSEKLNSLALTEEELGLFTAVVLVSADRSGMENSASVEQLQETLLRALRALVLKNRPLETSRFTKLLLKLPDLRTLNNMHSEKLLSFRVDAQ
T cruzi inh: T. cruzi replication inhibition | T. cruzi beta-gal in NIH3T3, luminescence, 90 h | inhibition, % (test concentration not listed) | actives 1.4% (n = 300,000);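 active = mean inhibition across valid replicates above about 55%, limit read from the data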;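 note: signal also drops with host cell toxicity which is not excluded here; 0% = plate median of DMSO wells and 100% = zero luminescence signal; higher percent means less beta-gal luminescence so fewer parasites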
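Assay system: NIH/3T3 fibroblasts plus reporter T. cruzi. Amount: NIH/3T3 cells, 5,000 per well. Buffer or medium: DMEM, 2% fetal bovine serum. Doses: compound pinned at 50 nL/well, DMSO. Schedule: ≥90 h infection period, 3 h prior cell attachment. Signal: luminescent β-galactosidase signal after 60 min lysis. Read-out: parasite load inhibition, %.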
hiPSC survival: enhancers of human iPSC single-cell survival. actives 0.044% (n = 360,000). survival enhancement, % at 20 µM. hiPSC single-cell survival, ATPlite luminescence; 100% = ROCK inhibitor wells, 0% = DMSO; in the data active = survival enhancement above about 18%;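 note: cells exposed to compounds for 16 hours before the ATP read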
PG9 Ab binder: PG9 antibody binding by small molecule. TR-FRET gp120-PG9 antibody binding. actives 0.43% (n = 360,000). inhibition, % at 6.7 µM; in the data active = inhibition above about 8.5%
TAG inh: inhibitors of triacylglycerol accumulation | H9c2 cells, Nile Red lipid (TAG) fluorescence; cells loaded with 200 µM oleic acid | inhibition, % at 12.5 µM | actives 0.66% (n = 230,000) | AID 651582;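 active = pattern-corrected inhibition of lipid staining of at least 50% with the nuclear-stain viability signal not falling by more than 50%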;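 note: 0% = DMSO wells and 100% = triacsin C control wells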
MIN6 prolif: induces beta-cell replication in MIN6 cells. MIN6 cells proliferation, ATPlite luminescence, 48 h; cells starved in 0.2% serum; 100% = growth in 10% serum. proliferation, % at 10 µM. actives 0.29% (n = 330,000). AID 2380;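 active = compounds whose signal lies at least 3.5 SD above the mean of all wells on their plate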;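 note: 0% = DMSO-treated cells in low-serum medium and 100% = 10% serum control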
Starred values were filed as active, the others as inactive; . = not tested or not shown.

SMILES	Rev-erbA mod	T cruzi inh	hiPSC survival	PG9 Ab binder	TAG inh	MIN6 prolif
COc1ccc(CCNC(=O)Cn2c(-c3nonc3N)nc3ccccc32)cc1OC	4	-1	0	-2	14	-1
COc1ccc(NC(=S)NC(NC(=O)c2cccc3ccccc23)C(Cl)(Cl)Cl)c([N+](=O)[O-])c1 (centres undefined)	6	68*	3	-2	.	-4
CCOc1ccccc1-n1c(SCC(N)=O)nc2ccccc2c1=O	-3	-14	6	3	.	-1
CCC(C)Sc1ccc(-c2nc3cnccn3c2NC2CCCCC2)cc1 (centres undefined)	12	25	1	5	21	-8
CCN1CCN(CCOc2ccc(Cl)cc2)CC1	1	67*	2	-2	1	-2
COc1cccc(-n2c(C)cc(/C=C3\C(=N)N4N=C(CC(=O)N5CCOCC5)SC4=NC3=O)c2C)c1	-2	-2	0	3	.	-4
CCN(CC)CCCN1C(=O)c2oc3ccccc3c(=O)c2C1c1cccnc1 (centres undefined)	4	1	6	1	9	-4
CCOC(=O)C1(CCOc2ccccc2)CCN(Cc2cccn2-c2cccnc2)CC1	-2	60*	1	0	-23	-1
O=C(c1ccccc1)C1CCN(C(=O)C2CCC(=O)N(Cc3ccccc3F)C2)CC1 (centres undefined)	-1	8	0	0	-14	1
CCN(CC)c1ccc(/C=C2\SC(=O)N(C(C)C)C2=O)o1	.	56*	0	.	-1	-4
COc1ccc(CNC(=O)c2cccc(C)c2[N+](=O)[O-])cc1	-5	6	3	-1	.	-1
N=C(N)SCc1cn(-c2ccccc2)nc1-c1ccc(Br)cc1	4	55*	-1	2	140	.
O=C(/C=C/c1ccc([N+](=O)[O-])cc1)Oc1ccc(/C=N/NC(=O)c2ccncc2)cc1	-21	55*	0	3	.	-3
Cc1sc2ncnc(N3CCC(C(=O)N(C)CC(=O)Nc4cccc(F)c4)CC3)c2c1C	-7	.	0	1	-51	.
Cc1cc2ccccc2c(=O)n1CC(=O)NCC(=O)N(C)Cc1ccccc1	2	4	2	2	8	-4
Cc1ccc(S(=O)(=O)NCCC(=O)NC2CC2)cc1	2	-23	0	-2	.	-1
Cc1nc(N/N=C/c2cccnc2)cc(N2CCOCC2)n1	1	.	4	1	-2	.
Fc1ccc(N2CCN(C3=Nc4cccc5cccc3c45)CC2)cc1	4	64*	-1	-4	-31	-1
CCOc1cc(/C=N/NC(=O)Cn2nc([N+](=O)[O-])cc2C)cc(Br)c1OCc1ccccc1C	-4	57*	3	1	.	-6
CCN1C(=O)[C@H]2[C@@H](c3ccc(-c4cccc(Cl)c4)c(OC)c3)N[C@@](Cc3ccccc3)(C(=O)OC)[C@H]2C1=O	4	-3	-3	0	44	-7
Cc1sc2nc(C(C)(C)C)oc(=O)c2c1C	-2	-4	-2	.	.	4
CC(C)c1ccc(NC(=O)COc2ccccn2)cc1	-2	56*	0	-2	-7	-2
O=C(Nc1cc([N+](=O)[O-])ccc1Cl)C(Sc1ccccc1)c1ccccc1 (centres undefined)	18	0	4	0	.	-6
COc1ccccc1CNC(=O)CN1CCC(NC(=O)c2ccccc2F)CC1	1	-7	0	2	-7	1
CC(C)(C)c1cc(/C=N/O)cc(C(C)(C)C)c1O	10	-9	0	0	.	0.0*
SMILES	Rev-erbA mod	T cruzi inh	hiPSC survival	PG9 Ab binder	TAG inh	MIN6 prolif
Cc1ccc(C2CC(c3cccs3)=NN2C(=O)CCl)cc1 (centres undefined)	-2	59*	0	-2	.	-6
Cc1cccc(/C=N/Nc2cc(N3CCOCC3)nc(N3CCOCC3)n2)c1	3	69*	0	-1	.	-2
CN1CCN(/N=C/c2cccc(Cl)c2Cl)CC1	2	62*	-1	-1	7	0
COc1ccc(Cl)cc1S(=O)(=O)N1CCN(C)CC1	0	-9	-2	1	3	-1
CCn1nc(C)cc1-c1nnc(Sc2ncc([N+](=O)[O-])s2)n1C	1	61*	0	2	.	-5
CC(CCc1ccccc1)NC(=O)c1ccc(NC(=O)c2cccc(Br)c2)cc1 (centres undefined)	-3	70*	-2	-3	.	0
CCOC(=O)c1cc(-c2ccccc2)sc1NC(=O)CN1C(=O)NC(CC)(c2ccc(F)cc2)C1=O (centres undefined)	7	60*	-1	-1	41	-6
O=C(c1cccc(F)c1)N1CCCC(C(=O)N2CCN(c3ccccc3)CC2)C1 (centres undefined)	1	5	0	1	8	1
O=C(NCc1ccco1)c1cnn2c(C(F)F)cc(-c3ccccc3)nc12	-4	19	1	1	6	-2
Cc1cc(C)nc(SC2c3cccc4cccc(c34)C2NS(=O)(=O)c2ccccc2)n1 (centres undefined)	-2	57*	-1	0	.	-5
CCOC(=O)c1c(NC(=O)CSc2nnc(-c3ccncc3)n2Cc2ccco2)sc(C)c1C	0	70*	5	-2	.	-3
O=c1c(Cl)c(N2CCN(c3ccccc3)CC2)cnn1C12CC3CC(CC(C3)C1)C2	1	9	-2	-1	-2	0
CCOc1ccc(-n2c(C)c(C(C)=O)c(C(C)=O)c2C)cc1	0	-2	0	1	11	-1
Cc1cc(O)c(C(C)C)cc1C1(c2cc(C(C)C)c(O)cc2C)OC(=O)c2ccccc21	-2	77*	0	-3	-15	-4
N#C/C(=C/c1ccc(N2CCCCC2)o1)c1cccc(F)c1	-1	56*	-2	-1	.	-6
Cc1cc2c(cc1C)CSC(c1ccc3ccccc3c1O)SC2	5	-5	3	-1	0	-3
CC(C)(C)N1C(=O)[C@H]2[C@@H](c3ccc(Br)cc3)N3C(=O)N(c4cccc(Br)c4)C(=O)[C@@]3(Cc3ccccc3)[C@H]2C1=O	.	58*	0	.	43	-7
CCn1c(=NC(=O)CS(=O)(=O)c2ccccc2)sc2cccc(OC)c21	5	58*	0	4	-39	-7
Cc1ccc(C(c2c(NC(=O)c3ccco3)sc(C)c2C)N2CCOCC2)cc1 (centres undefined)	-3	.	-4	-1	-7	.
O=Cc1ccc(OCc2ccccn2)cc1	-3	1	-1	0	.	-2
CCCCCCCOc1ccc(OC(=O)c2cccnc2)cc1	1	57*	4	0	.	-3
O=C(Nc1nc(-c2ccccn2)cs1)c1cccc(-n2cnnn2)c1	-1	63*	-1	2	73*	-5
COCCNC(=S)N/N=C(\C)c1ccc(OC(F)F)cc1	10	-7	0	-2	-12	-2
Cc1ccccc1OCC(O)Cn1c(=N)n(Cc2ccccc2)c2ccccc21 (centres undefined)	4	55*	0	-1	129	-7
Cc1c(Cl)cccc1NC(=O)CCCn1cnc([N+](=O)[O-])n1	-3	56*	0	-1	-13	-3
Cc1c(-c2ccc(F)cc2)nc(N)c(C#N)c1-c1ccco1	-1	9	-1	-1	.	-1
